Laboratory results: the EternaBench riboswitch data

Test system: MS2 coat protein
Test: apparent Kd, MS2 coat protein; higher = weaker binding; RNA-MaP array; FMN 200 µM where present
Outline: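 Designs were transcribed by stalled E. coli RNA polymerase on Illumina sequencing-chip clusters. They were titrated with SNAP-549-labelled MS2 coat protein from 0.7 or 1.5 nM, doubling to 3 µM, without and then with constant ligand. Buffer: 100 mM Tris-HCl pH 7.5, 80 mM KCl, 4 mM MgCl2, BSA, DTT, yeast tRNA, Tween-20. Green signal was normalised to red-channel RNA signal and control-cluster median Fmax. Apparent Kd is the median of filtered per-cluster binding-curve fits.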

[1] = designed as: ON switch for flavin mononucleotide, no ligand
[2] = ligand present: flavin mononucleotide, designed as: ON switch for flavin mononucleotide
[3] = designed as: OFF switch for flavin mononucleotide, no ligand
[4] = ligand present: flavin mononucleotide, designed as: OFF switch for flavin mononucleotide

Row | Sequence | apparent Kd [1] [nM] | apparent Kd [2] [nM] | apparent Kd [3] [nM] | apparent Kd [4] [nM]
1 | AACGCGGAAAUCGCAAUACAUGAGGAUCACCCAUGUAGAUCGCAGGAUAUGGUCUAGUCAGUGGUCCAGAAGGGUGAUCAGAAC | 125 | 74.5 |  | 
2 | GGGCUGUCAGGAUAUUGAUCGUGAUCGGAAAUGAUCGUGAUCGAGAAGGGACAUGAGGAUCACCCAUGUGGCCC |  |  | 30.8 | 33
3 | UGUCUAUUUGAAGGAUAUCUAAGCAUAAACCGUAGAGAAGGUCAAUUAUACAUGAGGAUCACCCAUGUUGAGAUUGAUGGGUUU |  |  | 16.9 | 17.8
4 | AUAUGUUAUUAGGAUAUUAAUGCGCGGUCGCAUUAAGAAGGAGUGACAUGAGGAUCACCCAUGUACCACGCUCA |  |  | 24.3 | 23.3
5 | UGAUAGGACAGAGGAUAUACGUGCUAGAGAUACUAGCAAAAUAUCCUCACAUGAGGAUCACCCAUGUAGAAGGCUGUCCUAUCU |  |  | 18 | 83.3
6 | AAUCUGUAGCAGAAGGUCAUUUUUAUAAAUAAACUGGUGACAUGAGGAUCACCCAUGUAAACGUUGAAGGAUAUGCAUUCUAUU |  |  | 44.9 | 52.5
7 | GAUAGGAUGUGAGGAUAUGCUGAGGAUACUUCAGCAGAAGGCACAUGAGGAUCACCCAUGUACACUUAUCAUAAAUACCCUAUC |  |  | 13 | 17.9
8 | UCAUAUAUACAAGGAUAUCAAUUAUUUAUACAUCCUACAUGAGGAUCACCCAUGUUUUUAUAUUUUGAGAAGGUGUAAUGUCUU | 21.1 | 27.5 |  | 
9 | CAGCAAUGUAAGAAGGUAUUUAUUAUUAUAUUAUAAGGAUAUUACAUGAGGAUCACCCAUGUAUGAACCAAUAGCUGAAUUAUA |  |  | 6.1 | 5.88
10 | AGGUAAGAGUUAAUUGUGACGGUGAGAAGGCAAUAGGUUGUGAUUAACAUGAGGAUCACCCAUGUUGAGGAUAUCACCACCUAC |  |  | 14.3 | 80.8
11 | AAAACGAAAGUCGAACGAUGUAGCAGAAGGACAUGAGGAUCACCCAUGUCAGCUGUAACAGCCAUGUAGGAUAUGCUACAUUUU |  |  | 5.47 | 6.35
12 | CUCGAGUUAGGAUAUCGAACGUAACAAGCGGGAACUCCCGCCGAGAAGGAACAUGAGGAUCACCCAUGUGAAAA |  |  | 23.2 | 22.2
13 | UGGUGAUUUGUAGGAUAUGGAAAUAUAUUAUAACCAGAAGGACAUGAGGAUCACCCAUGUGAUAGAGUUUUUUUUUUUUCUCCU |  |  | 31.5 | 14.1
14 | AUUAUUAAUGCAGGAUAUGAUUAACAUGAGGAUCACCCAUGUGGUGUUGUGAGUAAGGAGAGUGAUCAGAAGGGCAUUUUUUUU | 493 | 695 |  | 
15 | ACAUGAGGAUCACCCAUGUAUUACAUGGUUAUGUUUAUUAACAGAAGGCGAAAUUACCACUGUUUCGAGGAUAUGUAUUCUAUA |  |  | 65.5 | 63
16 | CAUUCCAGGUAGAAGGGAUUACUACAUGAGGAUCACCCAUGUCGAUUGGUCAGGAUAUGCCUGUCACGACGCGUGAUGCUAAAA | 382 | 187 |  | 
17 | UACUUCCGAGGAUAUACAUGAGGAUCACCCAUGUGCUUCAGCAUCGAAAGAUGCAUGGGUAGAAGGCGGUAGUU |  |  | 44.6 | 50.4
18 | UUAAAUCAUGUAGGAUAUGCAUGGCGAAGCUACGCAGAAGGACAUGAGGAUCACCCAUGUUAUAGCUUCCAAGUUAGGAGGCAA |  |  | 85.7 | 191
19 | CGCUAAUAAUUAAUAUUAAUUGUACAGGAUAUGUAACAUGAGGAUCACCCAUGUAUUGGGUUUAAACAGAAGGGUAUAUUAGCG |  |  | 387 | 92.4
20 | GAUGACAUGAGGAUCACCCAUGUGAUGGUUUGAGGUGGUUACAGAAGGGACGUAUAGUGGUGUGGUCAGGAUAUGUAGAAUCCU | 125 | 50.9 |  | 
21 | UCGAUGCGAGGAUAUACUAAGGCAACUACUGCAGCUCAAAAACAUGAGGAUCACCCAUGUAGAAGGCGCAUAUA |  |  | 16 | 15.4
22 | CCUUUGAAGAUCCUAAAUUUCGACAUGAGGAUCACCCAUGUGCAGGAUAUCGUGCCAGUGAUGUGCGAGAAGGGCAGUCUCUGC |  |  | 64.6 | 73.9
23 | UGAUAUGUAGUAGGAUAUCAGGUUACAUGAGGAUCACCCAUGUUAGAUUGGUGGAUAGAUGUUGAUGAGAAGGACUUUUGAGUU |  |  | 79.6 | 100
24 | GUCGGAAACGACAAAAGUAUGGAUCCAGAAGGCAUGUACAUGAGGAUCACCCAUGUCUAAAGAUAUGAGGAUAUGGAUCCAUAC | 6.71 | 5.18 |  | 
25 | UAACAAAUUGUCAGGAUAUCAUUCCCGGCCCAGAGUGAGAAGGGACAUGAGGAUCACCCAUGUAUGAUUCUCAC |  |  | 16.1 | 15.3
26 | AGAUGGUAUAUAGGAUAUCAUGUGCAAACAUGAGGAUCACCCAUGUAGAAACGUCAGUUUAAUAAUGAGAAGGAUAUACCAUCU | 31.9 | 11.5 |  | 
27 | CUUGUGUUAGGAUAUGCGUUUCCGGUGCGUCACUGGAUCUGGCAGAAGGGACAUGAGGAUCACCCAUGUUUGGC |  |  | 38.7 | 31
28 | GCACUUGCGUAGAAGGUACUAUAUAAUACACUGUAAGGAUAUACAUACAUGAGGAUCACCCAUGUAAAUGGAAUUUGCAAGUGC | 6.62 | 6.49 |  | 

Row | Sequence | apparent Kd [1] [nM] | apparent Kd [2] [nM] | apparent Kd [3] [nM] | apparent Kd [4] [nM]
29 | GUAGCAUACGGAGGAUAUUCAUACCGGAAACGGACAUGAGGAUCACCCAUGUGGCGAAAGCCUUGGGAGAAGGCCGUAUGCUAC | 671 | 21.9 |  | 
30 | AAUGUGUGUCGAGGAUAUAUUAUAUGACAACAAACACAUACAUGAGGAUCACCCAUGUCCCAUGUAUAGAAGGCGAUGUGUGUG | 130 | 174 |  | 
31 | UGUCGGAGCAGAGGAUAUUACAUGAGGAUCACCCAUGUAUGAACCAAUAGCUGGAAACAGCAAUGUCAGAAGGCUGCUCCGACA |  |  | 5 | 5.06
32 | GUCGAGUGAGGAUAUGGUGAGUAGUGCCAGAGCGCUGCUCACCAGAAGGCACAUGAGGAUCACCCAUGUAUGUC |  |  | 12.9 | 20.8
33 | CGAUGUUAUGCAGGAUAUCUCUCUUGAUUGAGGAGAGAAGGGCAUAGGGAGACAUACGCCUUAUUACAUGAGGAUCACCCAUGU |  |  | 9.47 | 7.85
34 | AAAUAACAUGUAGGAUAUCCAGCAUUGACCAUCGGAGAAGGACAUGAGGAUCACCCAUGUACCGAUACAAUGGAAUAAGGGAAU |  |  | 16 | 17.9
35 | AAAAUACAUGAGGAUCACCCAUGUUAGGAUAUCCAAGGCCUGACCCUCAAGGUCAGGCGGAGAAGGGAUGUGGU |  |  | 50.4 | 51.3
36 | CCUCCACAUGAGGAUCACCCAUGUCAGGAUAUCGCGCGCGCGUUUUCGGUCUUUCGCGCGAGAAGGGACGACUG |  |  | 34.4 | 54.5
37 | AUAAACCUAGGAUAUACAUGAGGAUCACCCAUGUAAGGGCAAUGCCCAUGCUCCUCAUGUAGAAGGAGGAGCAG |  |  | 21.8 | 25.5
38 | AAUACAUGAGGAUCACCCAUGUUAUGUUCAAACAAUAUGAGUGAGGAUAUACUGAGUUAGUUAUGGUAGAAGGCACUGGGUUCA | 56.3 | 36.2 |  | 
39 | GUCUUCCUAGGAUAUACAUGAGGAUCACCCAUGUACAGUUUCGUCUUGGGAUACUCGCGUAGAAGGAGGUGGUU |  |  | 33.2 | 37.3
40 | CAGUGCUGUUGAGAGGAUAUGCGGCGACGGACAUGAGGAUCACCCAUGUUAGCGACAGCGUUGCGGCAGAAGGCUCUGCCCGCUA | 52.3 | 23.1 |  | 
41 | CUCUUGUCAGGAUAUCUAAGCUGCCUCCCAGUAGCCGAAUUAGAGAAGGGACAUGAGGAUCACCCAUGUAAACG |  |  | 105 | 34.2
42 | CCCUCACAUGAGGAUCACCCAUGUCAGGAUAUUCGGCGGUCAAUUGACCGCCUUAAAGGAAGAAGGGACGUAAA |  |  | 12.7 | 18.9
43 | CAUUAUGUUGAGGAUAUGCGCCGGCUCGCUGGCACAGAAGGCGACACAUGAGGAUCACCCAUGUCAGUUCGCGA |  |  | 12.2 | 14.8
44 | AAAAUCUAUUGAGGAUAUUCAUACACUACGUACGGAGAAGGCAAACAAUCAUGAGGACAUGAGGAUCACCCAUGUUGUGACCAU | 17.6 | 10.6 |  | 
45 | CAGUACUGAGGAUAUACAUGAGGAUCACCCAUGUGCUCAAAGUAGGAUACUACUAUUAGUAGAAGGCAGUACUG |  |  | 22.2 | 214
46 | AUAAUGUGAGGAUAUCAGUAGUAUUGCUUCGGCAAUACUACUGAGAAGGCACAUGAGGAUCACCCAUGUGAUCA |  |  | 1380 | 32.8
47 | UCCGUGGCAUCUCGCGCAUGUCCACAUGAGGAUCACCCAUGUCAGGAUAUACGGAAUGUCGUUCCGUAGAAGGGACAAGGGCUG |  |  | 178 | 69.7
48 | AUCAGCUCGUCAGGAUAUACAUCACUGCUUCGGCAGUGUGGUAAGAUCACAUGAGGAUCACCCAUGUAGAAGGGACGAGCUGAU |  |  | 13.9 | 217
49 | AAUAACAGAGGAUAUACUGUUUUAUGUGUUUGUUGUUUUAAACAUGAGGAUCACCCAUGUAGAAGGCUGAAUGA |  |  | 26.5 | 25.2
50 | AUGACUCGUGUUAGGAUAUCUUCGGCGUGGCUGAUGGAGAAGGGACAUGAGGAUCACCCAUGUAUCCUGGUCGG |  |  | 71.3 | 123
51 | UCACGUCGCCAAGGAUAUACCCGAAGAUCCAUGGUAGAAGGUGGUGACAUGAGGAUCACCCAUGUCCGCGCGGACAAGUGUGCU |  |  | 66 | 14.7
52 | UGUUAUUAGACAGGAUAUUGAAUGUUAAGUAUUAACAUGAGGAUCACCCAUGUAUUUGAUUGGUACAAGAAGGGUCAUGUUCCU | 431 | 649 |  | 
53 | CUCGGACAUGAGGAUCACCCAUGUGAGGAUAUGGCGCGAUCGUCGAAAGACGAUAGCGCCAGAAGGCACAAAUG |  |  | 65.4 | 195
54 | AGGUAAGACUUAAUUGUGCUGGUGAGAAGGCAAAUGGUUGUGAUUAACAUGAGGAUCACCCAUGUUGAGGAUAUCAUCGGUAUC |  |  |  | 62.9
55 | AAACUGUGAGGAUAUGGUGAGUAGUGCCUGAGCGCUGCUCACCAGAAGGCACAUGAGGAUCACCCAUGUAUAAA |  |  | 25.5 | 74.7
